Compound activity from PubChem BioAssay.
H69AR inhibit = growth inhibitors of human H69AR lung tumor cells; viability, % at 10 µM; H69AR lung tumor viability, ATP luminescence, 72 h; active compounds read low; 85,000 tested, 6% active;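 active = viability at or below 40%; inactive = viability above 40%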;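 note: multidrug resistant small cell line overexpressing MRP-1 efflux transporter; 100% = mean luminescence of untreated control wells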
HCT116 PTEN-null = suppresses growth of cells with PTEN deletion; HCT116 PTEN-null viability, CellTiter-Glo, 60 h; active compounds read low; viability, % at 10 µM; 140,000 tested, 1.2% active;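 active = viability at or below a set limit, 4 SD under the median of all tested compounds, cut at about 3.7% in these data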;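 note: PTEN knockout HCT116 line with beta catenin targeted HCT116 as companion control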
Pyk2 oligo antag = blocks oligomerization of human Pyk2 in cells | Q293 cells, Pyk2 FERM NanoBiT luminescence; active compounds read low | 99,000 tested, 0.83% active | Q14289 | z-score (the deposit names both 25 µM and 10 µM) | AID 1347419;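 active = Z-score of -3 or lower, scaled per plate to the spread of control and sample wells; inactive = z-score above -3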;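 note: negative z-score means lost luminescence so less FERM oligomerization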
Target sequence (Q14289 whole entry, looked up): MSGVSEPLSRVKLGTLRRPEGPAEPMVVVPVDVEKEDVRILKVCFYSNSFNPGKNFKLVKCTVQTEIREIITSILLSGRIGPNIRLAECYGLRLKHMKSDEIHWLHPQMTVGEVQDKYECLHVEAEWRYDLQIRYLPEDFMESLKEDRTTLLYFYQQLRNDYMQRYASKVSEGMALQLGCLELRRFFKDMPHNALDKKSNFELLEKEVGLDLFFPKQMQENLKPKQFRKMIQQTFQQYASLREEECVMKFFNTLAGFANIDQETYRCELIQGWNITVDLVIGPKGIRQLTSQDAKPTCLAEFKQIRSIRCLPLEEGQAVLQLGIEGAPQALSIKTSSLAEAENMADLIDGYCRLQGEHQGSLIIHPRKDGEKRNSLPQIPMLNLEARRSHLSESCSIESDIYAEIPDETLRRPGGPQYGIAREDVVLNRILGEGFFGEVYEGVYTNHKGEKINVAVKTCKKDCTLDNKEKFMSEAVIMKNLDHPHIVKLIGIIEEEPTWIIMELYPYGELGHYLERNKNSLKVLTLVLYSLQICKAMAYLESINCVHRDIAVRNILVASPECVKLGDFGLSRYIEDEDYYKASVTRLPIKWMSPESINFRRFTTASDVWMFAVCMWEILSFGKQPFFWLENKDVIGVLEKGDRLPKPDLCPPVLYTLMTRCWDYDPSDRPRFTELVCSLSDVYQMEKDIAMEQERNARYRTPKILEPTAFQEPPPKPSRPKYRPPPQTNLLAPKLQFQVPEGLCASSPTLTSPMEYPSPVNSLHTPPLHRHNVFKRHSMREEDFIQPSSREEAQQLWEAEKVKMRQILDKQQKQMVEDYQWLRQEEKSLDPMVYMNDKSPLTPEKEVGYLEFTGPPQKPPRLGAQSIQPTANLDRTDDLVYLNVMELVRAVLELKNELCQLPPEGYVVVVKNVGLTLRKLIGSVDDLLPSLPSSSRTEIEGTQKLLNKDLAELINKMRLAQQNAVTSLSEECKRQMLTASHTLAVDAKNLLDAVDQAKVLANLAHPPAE
HUVEC prolif 384 = human endothelial cell proliferation inhibition; HUVEC proliferation, CellTiter-Glo luminescence, 72 h; active compounds read low; viability, % at 10 µM (by protocol); 86,000 tested, 1.1% active;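 active = viability at or below 30%; inactive = viability above 30%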;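 note: 100% = median luminescence of DMSO-only cell control wells on each plate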
HCT116 bCat-KO = beta-catenin-lacking colon tumor cell growth suppression; HCT116 beta-catenin knockout viability, CellTiter-Glo, 60 h; active compounds read low; viability, % at 10 µM; 140,000 tested, 1.5% active;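 active = viability at or under a set limit, the compound median less 4 SD, cut at about 6% in these data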;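 note: 0% = Hyamine 1622 control at 20 µM and 100% = untreated cell control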
Fibroblast inh = blocks proliferation of human lung fibroblasts. LL 47 human lung fibroblast viability, ATP luminescence; active compounds read low. viability, % at 10 µM. 85,000 tested, 1.1% active. AID 719;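 active = viability at or below 50% in the single dose screen; inactive = viability above 50%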;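 note: compound exposure lasted 72 h before the ATP readout; 100% = median luminescence of untreated cell-only wells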
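Material: Human LL 47 lung fibroblast cells | Input: 1,150 cells/well | Buffer or medium: IMEM plus 15% FBS | Compound dosing: 0.1% DMSO in all compound wells | Times: Overnight cell rest, 72 h compound treatment at 37 °C | Signal: CellTiter-Glo luminescence measuring cellular ATP | Measure: % viability versus median cells-only luminescence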
Active calls of the source: *. Only a selection was taken, and hits are over-represented in it overall.

Screening CCc1ccc(OCC(=O)NC(NC(=S)Nc2ccc(Cl)cc2)C(Cl)(Cl)Cl)cc1 (stereo not drawn) returned HCT116 PTEN-null 8.3 and HCT116 bCat-KO 24.7.
For O=C(O)CCS(=O)(=O)c1nc(-c2cccs2)cc(C(F)(F)F)n1 the results were H69AR inhibit 33.0*, HCT116 PTEN-null 103.5, Pyk2 oligo antag 0.55, HUVEC prolif 384 92.7, HCT116 bCat-KO 93.9 and Fibroblast inh 92.2.
CN(C)c1ccc(O)c2c1CC1CC3[C@@H](N(C)C)C(=O)C(C(N)=O)=C(O)[C@]3(O)C(=O)C1=C2O (stereo partly drawn) was read as H69AR inhibit 34.5*, HCT116 PTEN-null 66.1, HUVEC prolif 384 93.0, HCT116 bCat-KO 70.7 and Fibroblast inh 83.6.
Screening CCCCCCCC(=O)NNC(=O)CC(=O)Nc1ccccc1C(=O)O returned HCT116 PTEN-null 92.0, Pyk2 oligo antag 0.58 and HCT116 bCat-KO 92.9.
Nc1ccc(Oc2ccc3nc(-c4ccccc4)c(-c4ccc([N+](=O)[O-])cc4)nc3c2)cc1 was read as HCT116 PTEN-null 62.9, Pyk2 oligo antag -1.91 and HCT116 bCat-KO 67.3.
For CCc1cc2c(=O)c(-c3ccc4c(c3)OCCO4)coc2cc1OC(=O)c1ccco1 the results were H69AR inhibit 15.1*, HCT116 PTEN-null 74.5, Pyk2 oligo antag -3.53*, HUVEC prolif 384 72.2, HCT116 bCat-KO 83.9 and Fibroblast inh 91.1.
Screening COc1ccc2[nH]c(=O)c(CN(C3CCCCC3)C(c3nnnn3Cc3ccco3)C(C)C)cc2c1 (stereo not drawn) returned H69AR inhibit 96.3, HCT116 PTEN-null 46.6, Pyk2 oligo antag 0.4, HUVEC prolif 384 56.3, HCT116 bCat-KO 49.6 and Fibroblast inh 39.5*.
Screening CCOC(=O)C1=C(C)Nc2nc3ccccc3n2C1c1ccccc1 (stereo not drawn) returned H69AR inhibit 11.1*, HCT116 PTEN-null 89.2, Pyk2 oligo antag -0.46, HUVEC prolif 384 80.0, HCT116 bCat-KO 96.9 and Fibroblast inh 76.2.
For CCSc1nnc(NC(=O)NC(C)(C(F)(F)F)C(F)(F)F)s1 the results were HCT116 PTEN-null 83.5 and HCT116 bCat-KO 86.1.
Screening O=c1c2c3nc4ccccc4nc3n(-c3cccc(F)c3)c2ncn1Cc1ccc2c(c1)OCO2 returned H69AR inhibit 18.1*, HUVEC prolif 384 72.6 and Fibroblast inh 65.8.
Screening O=C1N/C(=C\c2ccccc2)c2ccccc21 returned H69AR inhibit 24.1*, HCT116 PTEN-null 39.2, Pyk2 oligo antag -0.51, HUVEC prolif 384 42.7, HCT116 bCat-KO 43.4 and Fibroblast inh 74.7.
O=C(Nc1ccccc1)Nc1ccc2snnc2c1 was read as H69AR inhibit 13.2*, HCT116 PTEN-null 65.7, Pyk2 oligo antag -1.16, HUVEC prolif 384 52.7, HCT116 bCat-KO 52.1 and Fibroblast inh 100.9.
For O=S(=O)(NCC1CCCO1)c1ccc(S(=O)(=O)N(Cc2ccccc2F)C2CCCCC2)cc1 (stereo not drawn) the results were H69AR inhibit 85.5, Pyk2 oligo antag -0.95, HUVEC prolif 384 92.3 and Fibroblast inh 91.5.
COc1ccc(NC(=O)Cc2coc3ccc4ccccc4c23)cc1S(=O)(=O)N1CCOCC1 was read as HCT116 PTEN-null 66.3 and HCT116 bCat-KO 79.6.
Screening CCCOc1ccc(CC(=O)NCC2(c3ccccc3)CCOCC2)cc1OC returned H69AR inhibit 58.5, HCT116 PTEN-null 90.8, Pyk2 oligo antag 0.9, HUVEC prolif 384 98.5, HCT116 bCat-KO 87.9 and Fibroblast inh 91.6.
For CN1C2C=C3C(C#N)=C(N)C(C#N)(C#N)[C@@H](c4cccc(F)c4)[C@@H]3C1CC2 (stereo partly drawn) the results were H69AR inhibit 81.5, HCT116 PTEN-null 96.9, Pyk2 oligo antag 0.64, HUVEC prolif 384 99.8, HCT116 bCat-KO 93.5 and Fibroblast inh 98.3.
`COC(=O)c1c(F)c(F)c(NCCO)c(F)c1F` gave H69AR inhibit 104.0, Pyk2 oligo antag 0.83, HUVEC prolif 384 92.3, HCT116 bCat-KO 98.9 and Fibroblast inh 93.9.
Cc1cc(NC2CCCCC2)nc(NCc2ccccc2)n1 was read as HCT116 PTEN-null 3.2* and HCT116 bCat-KO 2.6*.
`CCOC(=O)c1cnn(-c2c(Cc3ccccc3)c(C)nc3c(-c4ccccc4)c(C)nn23)c1N` gave H69AR inhibit 88.0, HCT116 PTEN-null 73.4, Pyk2 oligo antag -3.95*, HUVEC prolif 384 87.4, HCT116 bCat-KO 71.9 and Fibroblast inh 94.3.
Screening COC(=O)C1=C(C)Nc2ncnn2C1c1ccc(OCc2ccccc2)cc1 (stereo not drawn) returned H69AR inhibit 88.9, HCT116 PTEN-null 112.1, Pyk2 oligo antag 0.08, HUVEC prolif 384 96.9, HCT116 bCat-KO 105.6 and Fibroblast inh 103.7.
COc1ccc(OC)c(N=CC2=C(O)CC(C)(C)CC2=O)c1 was read as H69AR inhibit 93.9, HCT116 PTEN-null 86.3, Pyk2 oligo antag -0.15, HUVEC prolif 384 95.7, HCT116 bCat-KO 87.7 and Fibroblast inh 97.0.
CCOC(=O)COc1ccccc1/C=C\[N+](=O)[O-] was read as HCT116 PTEN-null 86.4 and HCT116 bCat-KO 79.2.
C=CCn1c(SCC(=O)Nc2sc(C)c(C)c2C(=O)OCC)nnc1-c1sc(N)nc1C was read as H69AR inhibit 46.9, HCT116 PTEN-null 82.1, Pyk2 oligo antag -4.48*, HUVEC prolif 384 84.1, HCT116 bCat-KO 84.4 and Fibroblast inh 92.5.
Screening Oc1ccccc1-c1nc(NCCN2CCOCC2)c2ccccc2n1 returned H69AR inhibit 12.0*, HCT116 PTEN-null 45.3, Pyk2 oligo antag -1.24, HUVEC prolif 384 38.4, HCT116 bCat-KO 52.4 and Fibroblast inh 80.1.
`COc1ccc(-c2cc(C(=O)Nc3cc(C)nn3-c3ccccc3)no2)cc1` gave H69AR inhibit 63.9, HCT116 PTEN-null 74.0, Pyk2 oligo antag 0.4, HUVEC prolif 384 81.3, HCT116 bCat-KO 89.8 and Fibroblast inh 88.1.
`COc1cc(C)c(S(=O)(=O)N2CCCC2)cc1C` gave H69AR inhibit 89.1, HCT116 PTEN-null 86.0, Pyk2 oligo antag -1.3, HUVEC prolif 384 105.3, HCT116 bCat-KO 75.7 and Fibroblast inh 106.7.
Screening CCc1ccc(NSc2ccccc2[N+](=O)[O-])cc1 returned HCT116 PTEN-null 25.5, Pyk2 oligo antag -3.02* and HCT116 bCat-KO 28.0.
Screening O=C(Cn1cnc([N+](=O)[O-])c1)Nc1cc(Oc2ccc(Cl)cc2Cl)cc([N+](=O)[O-])c1 returned H69AR inhibit 9.9*, HCT116 PTEN-null 5.3, Pyk2 oligo antag 1.68, HUVEC prolif 384 41.7, HCT116 bCat-KO 7.6 and Fibroblast inh 93.1.
`Cc1ccc(NC(=O)c2oc3ccc(S(=O)(=O)N4CCOCC4)cc3c2C)cc1C` gave H69AR inhibit 36.9*, HCT116 PTEN-null 62.2, Pyk2 oligo antag -0.59, HUVEC prolif 384 59.8, HCT116 bCat-KO 62.0 and Fibroblast inh 83.5.
Screening COc1ccc(OC)c(C(c2nnnn2C2CCCC2)N2CCN(c3ccc(F)cc3)CC2)c1 (stereo not drawn) returned H69AR inhibit 94.6, HCT116 PTEN-null 59.9, Pyk2 oligo antag -3.25*, HUVEC prolif 384 94.4, HCT116 bCat-KO 66.5 and Fibroblast inh 94.1.
For COc1ccc(-c2nc(Cn3c(SCc4ccc(C)cc4)nc4ccncc43)c(C)o2)cc1OC the results were H69AR inhibit 18.7*, HCT116 PTEN-null 74.9, HUVEC prolif 384 73.2, HCT116 bCat-KO 70.9 and Fibroblast inh 92.6.
For CC(=O)Oc1c(C)cc(Cl)cc1C(=O)Nc1ccc([N+](=O)[O-])cc1Cl the results were HCT116 PTEN-null 1.8* and HCT116 bCat-KO 1.1*.
